These results are taken from ChEMBL document CHEMBL4311996 (Bioorg Med Chem Lett, 2019).

As usually defined, the IC50 is the midpoint of a concentration-inhibition curve. The term CC50 denotes the concentration at which the toxic effect on the cells reaches its halfway point. One may read the Cmax as the peak of the concentration-time curve. Usually half-life stands for the time in which the quantity being followed falls by half. A word on the AUC: it is the area under the concentration-time curve, a measure of exposure. As a reminder, the AUC(0-inf) is the area under the concentration-time curve extrapolated to infinity. In general, clearance refers to the volume of plasma or blood freed of the substance per unit of time.

In data set [1] the test system is Middle East respiratory syndrome-related coronavirus. The data set can be described thus: Antiviral activity against MERS-CoV KOR/KNIH/002_05_2015 infected in African green monkey Vero cells expressing viral spike protein by immunofluorescence assay. It counts as functional, organism-based. Particulars: KOR/KNIH/002_05_2015, Vero.
A further data set deals with Vero. Briefly: (§1) Cytotoxicity against African green monkey Vero cells assessed as reduction in cell viability. It counts as cell-based. The conditions noted are these: chlorocebus sabaeus, vero.
A short description of data set [2]: as §1. It counts as cell-based. Particulars: chlorocebus sabaeus, Vero cells.
Data set [3] in a line: Metabolic stability in human microsomes assessed as parent compound remaining measured after 30 mins. The class given is ADME, Microsome. Particulars: read-out: Stability.
A short description of data set [4]: Metabolic stability in rat microsomes assessed as parent compound remaining measured after 30 mins. It counts as ADME, Microsome. Particulars: read-out: Stability.
A short description of data set [5]: Metabolic stability in mouse microsomes assessed as parent compound remaining measured after 30 mins. Particulars: read-out: Stability. It counts as ADME, Microsome.
The target of data set [6] is Voltage-gated inwardly rectifying potassium channel KCNH2 (Homo sapiens, UniProt Q12809). The data set can be described thus: Binding affinity to human ERG.
The test system of a further data set is HFL1. The data set can be described thus: Cytotoxicity against human HFL1 cells assessed as reduction in cell viability. It counts as cell-based.
In the next data set the test system is L929. The data set can be described thus: Cytotoxicity against mouse L929 cells assessed as reduction in cell viability. It counts as cell-based.
Another data set deals with NIH3T3. Briefly: Cytotoxicity against mouse NIH/3T3 cells assessed as reduction in cell viability. The class given is cell-based.
The test system of a further data set is CHO-K1. Briefly: Cytotoxicity against CHOK1 cells assessed as reduction in cell viability. It counts as cell-based. The conditions noted are these: Cricetulus griseus.
The nature of data set [7]: Cmax in rat at 5 mg/kg, po. The conditions noted are these: in vivo. It counts as ADME, organism-based. Also on record: dose 5 mg/kg, route oral. The procedure, abridged:
(§2)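 Rats given single doses, 2 mg/kg intravenously or 5 mg/kg orally, with three animals per route (n = 3). Each parameter is taken from three determinations.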

The nature of data set [8]: Half life in rat at 2 mg/kg, iv. The class given is ADME, organism-based. Particulars: in vivo.
The nature of data set [9]: AUC (0 to 24 hrs) in rat at 2 mg/kg, iv. The class given is ADME, organism-based. Also on record: time < 24 hr, dose 2 mg/kg, route intravenous. The conditions noted are these: in vivo. The procedure, abridged: as §2
Data set [10] in a line: AUC (0 to infinity) in rat at 2 mg/kg, iv. The class given is ADME, organism-based. Also on record: dose 2 mg/kg, route intravenous, time infinity. The conditions noted are these: in vivo. The procedure, abridged:
as §2

The nature of data set [11]: Clearance in rat at 2 mg/kg, iv. It counts as ADME, organism-based. Particulars: in vivo. The procedure, abridged: as §2
Data set [12] can be described thus: Oral bioavailability in rat at 5 mg/kg. It counts as ADME, organism-based. Particulars: in vivo. The procedure, abridged: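 Rats dosed at 5 mg/kg p.o., with comparison i.v. dosing at 2 mg/kg; n = 3 per route, three determinations.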

Sequence of Voltage-gated inwardly rectifying potassium channel KCNH2 (Q12809 whole entry): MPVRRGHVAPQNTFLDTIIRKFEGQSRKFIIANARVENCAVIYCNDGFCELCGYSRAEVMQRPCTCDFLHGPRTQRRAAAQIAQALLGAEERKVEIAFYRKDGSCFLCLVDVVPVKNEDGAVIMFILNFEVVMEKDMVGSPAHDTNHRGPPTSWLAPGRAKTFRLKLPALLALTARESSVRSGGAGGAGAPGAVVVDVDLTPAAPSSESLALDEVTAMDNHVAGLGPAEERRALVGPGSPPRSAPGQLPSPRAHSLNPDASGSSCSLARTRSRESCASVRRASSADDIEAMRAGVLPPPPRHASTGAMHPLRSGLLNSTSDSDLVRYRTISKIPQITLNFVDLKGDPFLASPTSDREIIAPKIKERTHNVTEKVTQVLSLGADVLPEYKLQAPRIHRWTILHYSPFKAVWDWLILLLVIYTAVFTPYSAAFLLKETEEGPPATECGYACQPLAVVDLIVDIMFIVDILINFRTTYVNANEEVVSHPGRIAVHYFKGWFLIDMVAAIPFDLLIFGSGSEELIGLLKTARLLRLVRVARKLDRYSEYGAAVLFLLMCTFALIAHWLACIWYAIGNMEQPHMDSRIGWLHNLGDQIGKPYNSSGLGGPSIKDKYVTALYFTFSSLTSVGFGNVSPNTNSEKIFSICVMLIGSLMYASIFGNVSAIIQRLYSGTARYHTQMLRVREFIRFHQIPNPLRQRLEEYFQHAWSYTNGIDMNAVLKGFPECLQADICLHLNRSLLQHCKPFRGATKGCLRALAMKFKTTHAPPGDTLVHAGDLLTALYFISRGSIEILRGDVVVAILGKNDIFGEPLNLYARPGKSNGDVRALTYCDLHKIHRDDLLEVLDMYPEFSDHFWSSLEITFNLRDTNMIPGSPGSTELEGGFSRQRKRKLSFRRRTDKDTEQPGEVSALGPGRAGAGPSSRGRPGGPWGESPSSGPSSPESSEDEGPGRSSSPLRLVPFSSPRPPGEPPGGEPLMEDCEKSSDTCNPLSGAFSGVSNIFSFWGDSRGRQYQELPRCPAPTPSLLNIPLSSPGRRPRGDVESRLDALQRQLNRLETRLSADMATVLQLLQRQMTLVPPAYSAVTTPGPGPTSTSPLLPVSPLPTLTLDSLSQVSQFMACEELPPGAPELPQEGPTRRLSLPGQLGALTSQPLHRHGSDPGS

In turn, `CC(=O)c1c(Nc2ccc(Br)cc2)[nH]c2c(F)cc(F)cc2c1=O` had an IC50 in data set [1] of 1.13 µM. For the same molecule, the half-maximal cytotoxic concentration (CC50) in the data set with Vero is more than 25 µM.

Molecule `CC(=O)c1c(Nc2ccc(F)c(F)c2F)[nH]c2c(F)cc(F)cc2c1=O` displayed an IC50 in data set [1] of 0.53 µM. In the data set on Vero, the half-maximal cytotoxic concentration (CC50) is more than 25 µM.

Regarding `CCCCNc1[nH]c2c(F)cc(F)cc2c(=O)c1C(C)=O`, in data set [1], the IC50 is more than 25 µM. Further, the 50% cytotoxic concentration (CC50) in the data set on Vero was more than 25 µM.

Molecule `CC(=O)c1c(NCc2ccc(F)cc2)[nH]c2c(F)cc(F)cc2c1=O` had a half-inhibitory concentration (IC50) in data set [1] of 17.6 µM. Besides, the CC50 in the data set with Vero was more than 25 µM.

For the molecule `CC(=O)c1c(OCc2ccc(Cl)c(Cl)c2)[nH]c2c(F)cc(F)cc2c1=O`, the IC50 in [1] turned out to be 7.8 µM. The cytotoxic concentration (CC50) in the data set with Vero is more than 25 µM.

In data set [1], `CC(=O)c1c(Nc2ccc(Cl)cc2)[nH]c2c(F)cc(F)cc2c1=O` registered a concentration for half-maximal inhibition (IC50) of 1.44 µM. In the data set with Vero, the cytotoxic concentration (CC50) was more than 25 µM.

Consider `COc1ccc(Nc2[nH]c3c(F)cc(F)cc3c(=O)c2C(C)=O)cc1`, for which, in data set [1], the IC50 was more than 25 µM. Also, the CC50 with Vero was more than 25 µM.

For `CC(C)C(=O)c1c(Nc2ccc(F)cc2F)[nH]c2c(Cl)cc(Cl)c(Cl)c2c1=O`, half-maximal inhibition in [1] (IC50) required 0.129 µM. For the same molecule, the CC50 in [2] was more than 25 µM.

In data set [1], `CC(=O)c1c(N2CCCCC2)[nH]c2c(F)cc(F)cc2c1=O` registered an IC50 of more than 25 µM. In addition, the CC50 in the data set with Vero was more than 25 µM.

In the case of `CC(C)C(=O)c1c(Nc2ccc(F)cc2F)[nH]c2c(F)cc(F)cc2c1=O`, the half-maximal inhibitory concentration (IC50) in data set [1] is 0.79 µM. For the same molecule, the CC50 with Vero was more than 25 µM.

On to `CC(=O)c1c(N2CCOCC2)[nH]c2c(F)cc(F)cc2c1=O`, for which, in data set [1], the IC50 is more than 25 µM. In addition, in the data set with Vero, the CC50 is more than 25 µM.

In [1], `CC(=O)c1c(NC(C)C)[nH]c2c(C(F)(F)F)cc(Cl)cc2c1=O` yielded a 50% inhibitory concentration (IC50) of 0.77 µM. For the same molecule, the CC50 in the data set on Vero was more than 25 µM.

Molecule `CC(=O)c1c(NC(C)C)[nH]c2c(C(C)C)cccc2c1=O` came in with an IC50 in [1] of more than 25 µM.

In the case of `CC(C)C(=O)c1c(Nc2ccc(F)c(F)c2F)[nH]c2c(F)cc(F)cc2c1=O`, the IC50 turned out to be 0.086 µM in [1]; 6.9 µM in data set [6]; 15.6 µM in the data set on HFL1; 15.8 µM with L929; 65.6 µM in the data set with NIH3T3; 6.9 µM with CHO-K1. In addition, the CC50 in the data set on Vero was more than 25 µM. The values for the remaining at 0.5 h in data set [3], in data set [4] and in data set [5] were 52%, 44% and 35%, respectively. In data set [7], this molecule registered a Cmax of 2320 ng/mL. This molecule also had a half-life in data set [8] of 4.6 h. This molecule also gave an AUC in [9] of 28300 ng·h/mL. This molecule also had an area under the curve AUC(0-inf) in [10] of 28900 ng·h/mL. In data set [11], the clearance was 1.17 mL/min/kg. In data set [12], this molecule gave an F of 56%.

`CC(=O)c1c(Nc2ccc(F)cc2F)[nH]c2c(F)cc(Cl)cc2c1=O` gave a half-maximal inhibitory concentration (IC50) in data set [1] of 0.98 µM. The cytotoxic concentration (CC50) with Vero was more than 25 µM.

`CC(C)Nc1[nH]c2c(C(F)(F)F)cc(Cl)cc2c(=O)c1C(=O)c1ccccc1` had an IC50 in data set [1] of more than 25 µM.

On to `CC(C)C(=O)c1c(Nc2ccc(F)cc2F)[nH]c2c(C(F)(F)F)cc(Cl)cc2c1=O`, for which, in data set [1], the concentration for half-maximal inhibition (IC50) turned out to be 0.13 µM. In addition, the cytotoxic concentration (CC50) in the data set with Vero turned out to be 7.3 µM.

In the case of `CC(=O)c1c(NCc2ccc(F)cc2F)[nH]c2c(F)cc(F)cc2c1=O`, 5.9 µM corresponded to half-maximal inhibition in [1] (IC50). Besides, the CC50 with Vero was more than 25 µM.

Molecule `CC(=O)c1c(Nc2ccc(F)cc2F)[nH]c2c(C(F)(F)F)cc(Cl)cc2c1=O` displayed a 50% inhibitory concentration (IC50) in [1] of 0.15 µM. For the same molecule, in the data set on Vero, the 50% cytotoxic concentration (CC50) was found to be 7.3 µM.

With `CC(=O)c1c(Nc2ccc(F)cc2F)[nH]c2c(F)cc(F)cc2c1=O`, the IC50 in data set [1] was 1.06 µM. Moreover, the CC50 in the data set on Vero is more than 25 µM.

As to `CC(C)C(=O)c1c(Nc2ccc(F)c(F)c2F)[nH]c2c(Cl)ccc(Cl)c2c1=O`, in data set [1], half-maximal inhibition (IC50) was put at 0.166 µM. In addition, the CC50 with Vero was determined as 10.9 µM.

For `COc1cccc(Nc2[nH]c3c(F)cc(F)cc3c(=O)c2C(C)=O)c1`, the IC50 in [1] is more than 25 µM. The CC50 with Vero is more than 25 µM.

As to `CC(=O)c1c(Nc2ccc(F)cc2F)[nH]c2c(Cl)cc(Cl)c(Cl)c2c1=O`, the half-maximal inhibitory concentration (IC50) in data set [1] was found to be 0.29 µM. The 50% cytotoxic concentration (CC50) in the data set with Vero is more than 25 µM.

`CC(C)C(=O)c1c(Nc2ccc(F)c(F)c2F)[nH]c2c(Cl)cc(Cl)c(Cl)c2c1=O` had an IC50 in data set [1] of 0.1 µM. Also, the CC50 in the data set on Vero was 6.4 µM.

On to `CC(=O)c1c(Nc2ccc(F)cc2F)[nH]c2c([N+](=O)[O-])cc(Cl)cc2c1=O`, for which, in [1], the midpoint of inhibition, the IC50, lay at 1.16 µM. Besides, the CC50 in the data set on Vero is more than 25 µM.

Regarding `COc1ccc(CNc2[nH]c3c(F)cc(F)cc3c(=O)c2C(C)=O)cc1`, the IC50 in data set [1] is more than 25 µM. In addition, in the data set with Vero, the 50% cytotoxic concentration (CC50) is more than 25 µM.

In the case of `CC(=O)c1c(NC(C)C)[nH]c2c(C)cc(C)cc2c1=O`, in [1], the IC50 was more than 25 µM.
